Converted amounts (≈) assume the structure as drawn. The source made the active and inactive calls. The rule behind the calls is not given here.
Tests used:
Haemophilus influenzae [1] = assay: Antibacterial activity against Haemophilus influenzae 1224 ATCC 49247 by microdilution method; format: functional
Outline: (§1)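 MIC values from CLSI broth microdilution. Strains came from the ATCC collection and from clinical isolates.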

Streptococcus pneumoniae [2] = assay: Antibacterial activity against multidrug-resistant Streptococcus pneumoniae 933 by microdilution method; format: functional; outline: as §1
Streptococcus pneumoniae [3] = assay: Antibacterial activity against quinolone-resistant Streptococcus pneumoniae 376 by microdilution method; format: functional; outline: as §1
Enterococcus faecium [4] = assay: Antibacterial activity against vancomycin-sensitive Enterococcus faecium 843 by microdilution method; format: functional; outline: as §1
[5] = test system: Staphylococcus epidermidis; assay: Antibacterial activity against methicillin-sensitive Staphylococcus epidermidis 1597 by microdilution method; format: functional; outline: as §1
[6] = test system: Staphylococcus epidermidis; assay: Antibacterial activity against methicillin-resistant Staphylococcus epidermidis 1452 by microdilution method; format: functional; outline: as §1
Staphylococcus aureus [7] = assay: Antibacterial activity against vancomycin-intermediate Staphylococcus aureus 2018 by microdilution method; format: functional; outline: as §1
Klebsiella pneumoniae [8] = assay: Antibacterial activity against ampicillin beta-lactamase, multidrug-resistant Klebsiella pneumoniae 2262 by microdilution method; format: functional; outline: as §1
Streptococcus pneumoniae [9] = assay: Antibacterial activity against Streptococcus pneumoniae 1195 ATCC 49619 by microdilution method; format: functional; outline: as §1
[10] = test system: Haemophilus parainfluenzae; assay: Antibacterial activity against Haemophilus parainfluenzae 2319 ATCC 7901 by microdilution method; format: functional; outline: as §1
Staphylococcus aureus [11] = assay: Antibacterial activity against methicillin-resistant Staphylococcus aureus 2170 by microdilution method; format: functional; outline: as §1
Streptococcus pneumoniae [12] = assay: Antibacterial activity against penicillin-susceptible Streptococcus pneumoniae 866 by microdilution method; format: functional; outline: as §1
Staphylococcus aureus [13] = assay: Antibacterial activity against vancomycin-intermediate Staphylococcus aureus 2012 by microdilution method; format: functional; outline: as §1
Escherichia coli [14] = assay: Antibacterial activity against Escherichia coli 102 ATCC 25922 by microdilution method; format: functional; outline: as §1
Enterococcus faecalis = assay: Antibacterial activity against vancomycin-resistant Enterococcus faecalis 846 by microdilution method; format: functional; outline: as §1
Pseudomonas aeruginosa [15] = assay: Antibacterial activity against Pseudomonas aeruginosa 1473 by microdilution method; format: functional; outline: as §1
Staphylococcus aureus [16] = assay: Antibacterial activity against community-acquired Staphylococcus aureus 2144 by microdilution method; format: functional; outline: as §1
Streptococcus pneumoniae [17] = assay: Antibacterial activity against penicillin-resistant Streptococcus pneumoniae 940 by microdilution method; format: functional; outline: as §1
Klebsiella pneumoniae [18] = assay: Antibacterial activity against Klebsiella pneumoniae 2239 by microdilution method; format: functional; outline: as §1
Streptococcus pneumoniae [19] = assay: Antibacterial activity against penicillin-resistant Streptococcus pneumoniae 748 by microdilution method; format: functional; outline: as §1
Escherichia coli [20] = assay: Antibacterial activity against extended spectrum beta-lactamase-producing Escherichia coli 2269 by microdilution method; format: functional; outline: as §1
Staphylococcus aureus [21] = assay: Antibacterial activity against Linezolid, methicillin-resistant Staphylococcus aureus 1725 by microdilution method; format: functional; outline: as §1
Moraxella catarrhalis = assay: Antibacterial activity against Moraxella catarrhalis 557 by microdilution method; format: functional; outline: as §1
Staphylococcus aureus [22] = assay: Antibacterial activity against methicillin-resistant Staphylococcus aureus 1137 by microdilution method; format: functional; outline: as §1
Streptococcus pneumoniae [23] = assay: Antibacterial activity against quinolone-resistant Streptococcus pneumoniae 379 by microdilution method; format: functional; outline: as §1
Staphylococcus aureus [24] = assay: Antibacterial activity against Linezolid, methicillin-resistant Staphylococcus aureus 1651 by microdilution method; format: functional; outline: as §1
Serratia marcescens = assay: Antibacterial activity against Serratia marcescens 1635 by microdilution method; format: functional; outline: as §1
Enterococcus faecium [25] = assay: Antibacterial activity against vancomycin-resistant Enterococcus faecium 1254 by microdilution method; format: functional; outline: as §1
[26] = test system: Staphylococcus epidermidis; assay: Antibacterial activity against Staphylococcus epidermidis 495 by microdilution method; format: functional; outline: as §1
Streptococcus agalactiae = assay: Antibacterial activity against Streptococcus agalactiae 2033 by microdilution method; format: functional; outline: as §1
Streptococcus pyogenes = assay: Antibacterial activity against Streptococcus pyogenes 723 by microdilution method; format: functional; outline: as §1
Haemophilus influenzae [27] = assay: Antibacterial activity against ampicillin-resistant Haemophilus influenzae 1742 by microdilution method; format: functional; outline: as §1
Klebsiella pneumoniae [28] = assay: Antibacterial activity against Klebsiella pneumoniae 4352 by microdilution method; format: functional
Outline: (§2)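 MIC determined by CLSI broth microdilution; organisms were ATCC strains and clinical isolates.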

Streptococcus pneumoniae [29] = assay: Antibacterial activity against Streptococcus pneumoniae 49619 by microdilution method; format: functional; outline: as §2
Escherichia coli [30] = assay: Antibacterial activity against Escherichia coli 1411 by microdilution method; format: functional; outline: as §2
Staphylococcus aureus [31] = assay: Antibacterial activity against methicillin-resistant Staphylococcus aureus 43300 by microdilution method; format: functional; outline: as §1
Pseudomonas aeruginosa [32] = assay: Antibacterial activity against Pseudomonas aeruginosa 27853 by microdilution method; format: functional; outline: as §2
NHDF = assay: Cytotoxicity against NHDF cells after 48 hrs by celltiter glow assay; format: functional; conditions: Homo sapiens
Outline: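 Fibroblasts kept at 37 °C, 5% CO2 in FGM-2 medium, passage ≤16. Seeded at 1.25 × 10^5 cells/mL 24 h before dosing. Compounds dissolved in DMSO, tested 0.6–128 µg/mL at 1% final DMSO for 48 h. Viability by CellTiter-Glo luminescence, expressed as percent of DMSO control.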

Staphylococcus aureus [33] = assay: Antibacterial activity against methicillin-sensitive Staphylococcus aureus 100 ATCC 29213 by microdilution method; format: functional; outline: as §1
Enterococcus faecium [34] = assay: Antibacterial activity against vancomycin-resistant Enterococcus faecium 700221 by microdilution method; format: functional; outline: as §1
Escherichia coli [35] = assay: Antibacterial activity against Escherichia coli 25922 by microdilution method; format: functional; outline: as §2
Staphylococcus aureus [36] = assay: Antibacterial activity against methicillin-sensitive Staphylococcus aureus 29213 by microdilution method; format: functional; outline: as §1
HepG2 = assay: Cytotoxicity against human HepG2 cells assessed as effect on cell viability at 8 ug/mL after 48 hrs by celltiter glow assay; format: functional, cell-based
Outline: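 HepG2 cells were kept in MEM with 10% heat-inactivated FBS, 0.10 mM nonessential amino acids and 1 mM sodium pyruvate at 37 °C and 5% CO2. Cells were seeded at 1.25 × 10^5 cells/mL 24 h before dosing. Compounds were dissolved in DMSO and tested at 0.6–128 µg/mL with 1% DMSO final for 48 h. Viability was read by CellTiter-Glo luminescence as a percentage of the DMSO control.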

Staphylococcus aureus [37] = assay: Antibacterial activity against methicillin-sensitive Staphylococcus aureus 6538 by microdilution method; format: functional; outline: as §1

Q: Which results are given for O=C(O)c1cn(C2CC2)c2cc(N3CCNCC3)c(F)cc2c1=O [CIPROFLOXACIN]?
A: MIC90 (Haemophilus influenzae [1]): 0.15 µg/mL (≈ 0.453 µM); MIC90 (Streptococcus pneumoniae [2]): 2 µg/mL (≈ 6.04 µM); MIC90 (Streptococcus pneumoniae [3]): > 2 µg/mL; MIC90 (Enterococcus faecium [4]): > 2 µg/mL; MIC90 [5]: 0.25 µg/mL (≈ 0.754 µM); MIC90 [6]: > 2 µg/mL; MIC90 (Staphylococcus aureus [7]): > 2 µg/mL; MIC90 (Klebsiella pneumoniae [8]): > 2 µg/mL; MIC90 (Streptococcus pneumoniae [9]): 1 µg/mL (≈ 3.02 µM); MIC90 [10]: 0.15 µg/mL (≈ 0.453 µM); MIC90 (Staphylococcus aureus [11]): > 2 µg/mL; MIC90 (Streptococcus pneumoniae [12]): > 2 µg/mL; MIC90 (Staphylococcus aureus [13]): > 2 µg/mL; MIC90 (Escherichia coli [14]): 0.008 µg/mL (≈ 0.0241 µM); MIC90 (Enterococcus faecalis): > 2 µg/mL; MIC90 (Pseudomonas aeruginosa [15]): 1 µg/mL (≈ 3.02 µM); MIC90 (Staphylococcus aureus [16]): > 2 µg/mL; MIC90 (Streptococcus pneumoniae [17]): > 2 µg/mL; MIC90 (Klebsiella pneumoniae [18]): 0.03 µg/mL (≈ 0.0905 µM); MIC90 (Streptococcus pneumoniae [19]): 1 µg/mL (≈ 3.02 µM); MIC90 (Escherichia coli [20]): > 2 µg/mL; MIC90 (Staphylococcus aureus [21]): > 2 µg/mL; MIC90 (Moraxella catarrhalis): 0.03 µg/mL (≈ 0.0905 µM); MIC90 (Staphylococcus aureus [22]): > 2 µg/mL; MIC90 (Streptococcus pneumoniae [23]): > 2 µg/mL; MIC90 (Staphylococcus aureus [24]): > 2 µg/mL; MIC90 (Serratia marcescens): 0.06 µg/mL (≈ 0.181 µM); MIC90 (Enterococcus faecium [25]): > 2 µg/mL; MIC90 [26]: 0.5 µg/mL (≈ 1.51 µM); MIC90 (Streptococcus agalactiae): 1 µg/mL (≈ 3.02 µM); MIC90 (Streptococcus pyogenes): 0.5 µg/mL (≈ 1.51 µM); MIC90 (Haemophilus influenzae [27]): 0.008 µg/mL (≈ 0.0241 µM)

Q: How did the MIC90 (Klebsiella pneumoniae [28]) turn out when Oc1cc(Cl)c(Cl)c(Cl)c1-n1cc(Cl)c(Cl)c1Cl [NEOPYRROLOMYCIN B] was run?
A: 16 µg/mL (≈ 43.7 µM)

Q: What about the MIC90 (Haemophilus influenzae [1]) of the same molecule?
A: 0.25 µg/mL (≈ 0.683 µM)

Q: And the MIC90 (Streptococcus pneumoniae [2])?
A: 1 µg/mL (≈ 2.73 µM)

Q: What about the MIC90 (Streptococcus pneumoniae [3]) of the same molecule?
A: 2 µg/mL (≈ 5.47 µM)

Q: What about the MIC90 (Enterococcus faecium [4]) of the same molecule?
A: ≤ 0.06 µg/mL

Q: And the MIC90 [5]?
A: ≤ 0.06 µg/mL

Q: And the MIC90 [6]?
A: ≤ 0.06 µg/mL

Q: And the MIC90 (Streptococcus pneumoniae [29])?
A: 1 µg/mL (≈ 2.73 µM)

Q: And the MIC90 (Staphylococcus aureus [7])?
A: ≤ 0.06 µg/mL

Q: What about the MIC90 (Klebsiella pneumoniae [8]) of the same molecule?
A: 8 µg/mL (≈ 21.9 µM)

Q: What about the MIC90 (Streptococcus pneumoniae [9]) of the same molecule?
A: 2 µg/mL (≈ 5.47 µM)

Q: What about the MIC90 [10] of the same molecule?
A: 1 µg/mL (≈ 2.73 µM)

Q: What about the MIC90 (Staphylococcus aureus [11]) of the same molecule?
A: ≤ 0.06 µg/mL

Q: What about the MIC90 (Streptococcus pneumoniae [12]) of the same molecule?
A: 16 µg/mL (≈ 43.7 µM)

Q: What about the MIC90 (Staphylococcus aureus [13]) of the same molecule?
A: ≤ 0.06 µg/mL

Q: What about the MIC90 (Escherichia coli [14]) of the same molecule?
A: 8 µg/mL (≈ 21.9 µM)

Q: What about the MIC90 (Enterococcus faecalis) of the same molecule?
A: ≤ 0.06 µg/mL

Q: And the MIC90 (Escherichia coli [30])?
A: 16 µg/mL (≈ 43.7 µM)

Q: And the MIC90 (Pseudomonas aeruginosa [15])?
A: 16 µg/mL (≈ 43.7 µM)

Q: What about the MIC90 (Staphylococcus aureus [16]) of the same molecule?
A: 0.12 µg/mL (≈ 0.328 µM)

Q: What about the MIC90 (Streptococcus pneumoniae [17]) of the same molecule?
A: 1 µg/mL (≈ 2.73 µM)

Q: And the MIC90 (Staphylococcus aureus [31])?
A: 0.125 µg/mL (≈ 0.342 µM)

Q: And the MIC90 (Klebsiella pneumoniae [18])?
A: 16 µg/mL (≈ 43.7 µM)

Q: And the MIC90 (Pseudomonas aeruginosa [32])?
A: 16 µg/mL (≈ 43.7 µM)

Q: What about the MIC90 (Streptococcus pneumoniae [19]) of the same molecule?
A: 1 µg/mL (≈ 2.73 µM)

Q: What about the MIC90 (Escherichia coli [20]) of the same molecule?
A: 8 µg/mL (≈ 21.9 µM)

Q: And the MIC90 (Staphylococcus aureus [21])?
A: ≤ 0.06 µg/mL

Q: And the MIC90 (Moraxella catarrhalis)?
A: ≤ 0.06 µg/mL

Q: What about the MIC90 (Staphylococcus aureus [22]) of the same molecule?
A: 0.12 µg/mL (≈ 0.328 µM)

Q: And the CC90 (NHDF)?
A: 16 µg/mL (≈ 43.7 µM)

Q: And the MIC90 (Staphylococcus aureus [33])?
A: 0.25 µg/mL (≈ 0.683 µM)

Q: What about the MIC90 (Streptococcus pneumoniae [23]) of the same molecule?
A: 16 µg/mL (≈ 43.7 µM)

Q: And the MIC90 (Staphylococcus aureus [24])?
A: ≤ 0.06 µg/mL

Q: And the MIC90 (Serratia marcescens)?
A: 16 µg/mL (≈ 43.7 µM)

Q: And the MIC90 (Enterococcus faecium [25])?
A: ≤ 0.06 µg/mL

Q: What about the MIC90 (Enterococcus faecium [34]) of the same molecule?
A: 0.5 µg/mL (≈ 1.37 µM)

Q: And the MIC90 (Escherichia coli [35])?
A: 16 µg/mL (≈ 43.7 µM)

Q: What about the MIC90 (Staphylococcus aureus [36]) of the same molecule?
A: 0.5 µg/mL (≈ 1.37 µM)

Q: And the MIC90 [26]?
A: ≤ 0.06 µg/mL

Q: And the Activity (HepG2)?
A: Active

Q: And the MIC90 (Streptococcus agalactiae)?
A: 16 µg/mL (≈ 43.7 µM)

Q: And the MIC90 (Streptococcus pyogenes)?
A: > 16 µg/mL

Q: And the MBC (Staphylococcus aureus [37])?
A: 2 µg/mL (≈ 5.47 µM)

Q: And the MIC90 (Staphylococcus aureus [37])?
A: 0.25 µg/mL (≈ 0.683 µM)

Q: And the MIC90 (Haemophilus influenzae [27])?
A: 0.5 µg/mL (≈ 1.37 µM)

— ChEMBL document CHEMBL1152312, “Neopyrrolomycins with broad spectrum antibacterial activity” (2009)
